High-throughput results: PubChem BioAssay, several laboratories
B2AR ag: beta2AR agonists driving receptor internalization, primary screen, cell-based, FAP fluorogen, flow cytometry; response, % (no concentration beside the values); Am2.2-beta2AR cells; Beta-2 adrenergic receptor (Homo sapiens), P07550; 340,000 compounds, 0.43% hits;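 active = response above a set limit, near 3 SD of response in nonfluorescent compounds, cut at about 42% in these data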
Target sequence (P07550 whole entry, looked up): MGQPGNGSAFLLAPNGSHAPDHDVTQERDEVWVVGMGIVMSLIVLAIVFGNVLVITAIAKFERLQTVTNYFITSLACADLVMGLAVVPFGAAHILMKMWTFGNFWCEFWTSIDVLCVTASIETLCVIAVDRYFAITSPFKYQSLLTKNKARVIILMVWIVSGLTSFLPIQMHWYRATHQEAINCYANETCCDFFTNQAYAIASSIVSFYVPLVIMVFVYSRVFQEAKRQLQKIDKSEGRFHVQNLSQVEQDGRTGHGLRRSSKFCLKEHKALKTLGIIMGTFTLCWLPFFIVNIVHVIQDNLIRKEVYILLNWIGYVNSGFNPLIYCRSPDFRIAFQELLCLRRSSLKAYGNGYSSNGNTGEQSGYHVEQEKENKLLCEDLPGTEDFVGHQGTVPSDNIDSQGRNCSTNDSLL
XBP1 UPR activ: activators of adaptive XBP1 UPR arm, primary screen, cell-based, CHO-XBP1 luciferase reporter, luminescence, uHTS; 330,000 compounds, 0.33% hits; activation, % at 20 µM; IRE1-XBP1 UPR activation; percent of tunicamycin response, DMSO as zero;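 active = versus positive control, 20 µM dose yields 30% or more activation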;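 note: 100% = tunicamycin at 10 µg/mL and 0% = DMSO only wells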
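Material: CHO cell line with stable XBP1 luciferase reporter; buffer or medium: F12 medium containing 10% fetal bovine serum; compound: single point, 20 µM final compound, 1% DMSO; incubation: 6 h treatment, 37 °C; measured by: glow luminescence from Steady-Glo reagent; evaluation: activation, % of tunicamycin; control set: tunicamycin high, DMSO low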
T cell modulator: modulators of CD8 T cell-vesicle binding, primary screen, mouse 2C CD8+ T cells, flow cytometry; 2C CD8+ T cell-vesicle binding; stronger effect = lower value; 330,000 compounds, 0.068% hits; response (vesicle binding), % at 7 µM;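 active = response, share of CD8 T cells binding vesicles, and their 90th percentile fluorescence all below set limits, cut at about 80% in these data, passing the limit was not always enough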;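 note: values below 100% mean blocked vesicle binding to the CD8+ T cells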
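Material: murine 2C transgenic CD8+ T lymphocytes / Also added: QL9-peptide-loaded Drosophila micro-vesicles bearing Ld, ICAM-1 and B7-1 / Schedule: binding step 1.5 h, 37 °C, antibody labelling 20 min, ice / Signal: flow cytometry, PE anti-B7-1 (FL2) versus Alexa647 anti-CD8 (FL8), PFA-fixed / Evaluation: percent CD8+ FL2 mean versus row control / Benchmarks: naked versus QL9-loaded vesicles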
CHOP UPR activ: activators of apoptotic CHOP UPR arm, primary screen, cell-based, CHO-CHOP luciferase reporter, luminescence, uHTS; AID 449763, 2010; UPR activation; percent of tunicamycin response over DMSO baseline; activation, % at 10 µM; 330,000 compounds, 0.34% hits;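 active = at 10 µM dose, activation of 40% or more, normalized to positive control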;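 note: 100% = tunicamycin at 10 µg/mL and 0% = DMSO alone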
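Test system: CHO-CHOP cells, stable luciferase reporter of PERK-eIF2a-CHOP signalling | Quantity: 500 CHO-CHOP cells per well | Buffer or medium: F12 plus 10% serum | Compound dosing: 10 µM single point, 0.5% DMSO | Schedule: 6 h compound treatment, 37 °C | Signal: Luciferase luminescence | Control set: Tunicamycin high control, DMSO low control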
* = called active by the depositor; i = inactive; · = no result shown. Sampled rows, rich in hits. Any-hit rate of the full collection: about 1%.

SMILES	B2AR ag	XBP1 UPR activ	T cell modulator	CHOP UPR activ
Cc1ccccc1CN1N=C(/C=C/c2ccccc2)CCC1=O	48*	-3	386	1
CCC(C)c1ccc(NC(=O)c2cccs2)cc1 (stereo unspecified)	8	-1	0	1
O=c1/c(=C/c2ccccn2)sc2n1CN(c1ccccc1)CN=2	1	-1	216	2
Cn1c2ccccc2c2ccc3c(c21)C(=O)C=CC3=O	76*	·	·	·
Cn1cc(CC(=O)NCCN2CCOCC2)c2ccccc21	8	0	210	-2
Cc1nnc(Sc2cc(NCCCO)c([N+](=O)[O-])c3nonc23)s1	43*	·	·	·
CC1=NNC(=O)/C1=C\c1cn(-c2ccccc2)nc1-c1ccccc1	82*	·	238	·
CCOc1ccc(S(=O)(=O)N2CCC(C(=O)OC(C)C(=O)NC3CCCCC3C)CC2)cc1 (stereo unspecified)	2	-6	0.0*	1
COc1cc(NC(=O)c2ccc(Cl)cc2Cl)ccc1-c1cc2ccccc2oc1=O	-4	40*	175	11
COC(=O)n1c(SC)nc2ccccc21	78*	0	226	1
COc1ccc(OC)c(-c2nnc3n2N=C(c2ccc(OC)c(OC4CCCC4)c2)CS3)c1	26	14	252	2
COc1ccc(OC)c(NC(=O)CCN2CCCCC2)c1	6	2	76*	0
O=C(CN(Cc1ccc(Br)cc1)S(=O)(=O)c1ccccc1)NCc1cccnc1	-7	-3	246	0
O=C1C(Cl)=C(N2CCN(c3ccccc3[N+](=O)[O-])CC2)C(=O)c2ccccc21	81*	·	239	·
NC(=O)CN1C(=O)C(=O)N(Cc2ccc(F)cc2)C1=O	-5	-3	302	0
O=C(Nc1ccc(N2CCCCC2)cc1)c1ccc(F)cc1	2	-1	182	3
O=C(CNC(=O)c1cccc(N2C(=O)c3ccccc3C2=O)c1)Nc1ccc(F)c(F)c1	-7	0	199	1
O=c1oc2ccccc2c(O)c1/C=N/c1ncccn1	4	-1	424	0
CCOC(=O)/C=c1\s/c(=C\c2ccc(-c3ccccc3)cc2)c(=O)n1CC(=O)NCc1ccc2c(c1)OCO2	13	1	624	2
CCN1C(=O)/C(=C2/Sc3ccc(OC)cc3N2C)SC1=Nc1ccc(OC)cc1	1	1	172	0
O=C(COc1ccc2ccc(=O)oc2c1)Nc1cc([N+](=O)[O-])ccc1F	60*	0	685	2
CCN(C(=O)c1cc2c(=O)[nH]c3ccc(C)cc3c2s1)c1cccc(C)c1	-3	10	0.0*	2
CNc1nc(N)c([N+](=O)[O-])c(NC2CCCCC2)n1	-1	9	349	-2
O=C1CCc2cc(S(=O)(=O)NC(Cc3ccccc3)C(=O)NCC3CCCO3)ccc2N1 (stereo unspecified)	1	-2	444	2
COc1ccc(CC(=O)NC(C)(C)C)cc1S(=O)(=O)N1CCOCC1	5	-1	356	-1
SMILES	B2AR ag	XBP1 UPR activ	T cell modulator	CHOP UPR activ
O=C(CCl)N=c1sccn1Cc1ccc(Cl)cc1Cl	67*	1	356	42*
CN(c1ccccc1C(=O)Nc1ccc(S(=O)(=O)N2CCCCC2)cc1)S(C)(=O)=O	1	1	171	-3
COCCCNC(=O)c1ccc(Cn2c(=O)c3ccccc3n(Cc3cc(C)ccc3C)c2=O)cc1	-1	0	176	3
CCn1c(=O)c2cc(S(=O)(=O)NCCOc3ccccc3)ccc2n(CC)c1=O	2	3	433	0
COc1ccc(-c2csc(-n3ncc(-c4ccccn4)c3N)n2)cc1	3	1	426	0
Cc1ccc(/C=N/NC(=O)NC2CCCCC2)o1	-1	2	415	4
COc1cc(C(=O)Nc2nnc(-c3sccc3C)s2)cc(OC)c1OC	-5	8	80*	0
COCCn1c(SCC(=O)Nc2ncc(C)s2)nc2sc3c(c2c1=O)CCC3	·	0	·	-2
Cc1cc(O)c(C(=O)/C=C/c2ccc(Cl)cc2)c(=O)o1	10	-5	238	5
Cc1ccc2[nH]cc(CCNC(=O)/C=C/c3ccco3)c2c1	-4	-3	78*	0
